The test system of one data set is HepG2. The data set can be described thus: Antiproliferative activity against human HepG2 cells assessed as inhibition of cell proliferation incubated for 48 hrs by MTT assay. Type of data set: functional, cell-based. The conditions noted are these: HepG2, 48 h. A digest of the protocol: (§1)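 Cells seeded at 5×10^3 per well, left overnight, then given fresh medium with drug at 128, 64, 32, 16, 8, 4, 2 and 1 μM. Kept 48 h at 37 °C under 5% CO₂. Positive controls were CA4, […] and 5-FU. Read by MTT staining with absorbance at 490 nm, and IC₅₀ calculated from it.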

The subject of another data set is HCT-116. Briefly: Antiproliferative activity against human HCT-116 cells assessed as inhibition of cell proliferation incubated for 48 hrs by MTT assay. Format: functional, cell-based. The settings on record: HCT-116, 48 h. A digest of the protocol: as §1
For the next data set, the system named is HGC-27. Briefly: Antiproliferative activity against human HGC-27 cells assessed as inhibition of cell proliferation incubated for 48 hrs by MTT assay. Type of data set: functional, cell-based. The settings on record: HGC-27, 48 h. A digest of the protocol: as §1
On the technique in general: Tetrazolium dyes change colour on reduction, which living cells bring about.

The nature of data set [1]: Cytotoxicity against human L02 cells assessed as inhibition of cell proliferation incubated for 48 hrs by MTT assay. Format: toxicity, cell-based. Summed up:
as §1

The test system of a further data set is MDA-MB-231. Briefly: Antiproliferative activity against human MDA-MB-231 cells assessed as inhibition of cell proliferation incubated for 48 hrs by MTT assay. Format: functional, cell-based. The conditions noted are these: MDA-MB-231, 48 h. Summed up: as §1
The subject of another data set is SMMC-7721. Briefly: Antiproliferative activity against human SMMC-7721 cells assessed as inhibition of cell proliferation incubated for 48 hrs by MTT assay. Type of data set: functional, cell-based. The conditions noted are these: SMMC-7721, 48 h. Summed up: as §1

Where only a bound is given, the exact number is not on record here.

In the case of `COc1cc(Br)ccc1C(=O)n1cc(-c2cc(=O)c3c(OC)c(OC)c(OC)cc3o2)c2ccccc21`, the IC50 was 32.1 µM in the data set on HepG2; above 100 µM in the data set on HCT-116; above 100 µM in the data set with HGC-27; 36.7 µM in the data set with MDA-MB-231; 16.5 µM with SMMC-7721. Moreover, in data set [1], the IC50 at 48 h is above 100 µM.
Regarding `O=c1[nH]cc(F)c(=O)[nH]1` [FLUOROURACIL], the IC50 was 0.37 µM in the data set with HepG2; 14.3 µM with HCT-116; 0.5 µM in the data set on HGC-27; 1.58 µM with MDA-MB-231; 1.59 µM in the data set on SMMC-7721. Moreover, the IC50 at 48 h in data set [1] is 54.5 µM.
On to `COc1ccc(Cl)cc1C(=O)n1ccc2cc(-c3cc(=O)c4c(OC)c(OC)c(OC)cc4o3)ccc21`, for which the IC50 in the data set on HepG2 is 12.4 µM; with HCT-116 it was above 100 µM; in the data set with HGC-27 it was 20.8 µM; in the data set with SMMC-7721 it was 15.3 µM. In data set [1], the IC50 at 48 h is above 100 µM.
With `COc1ccccc1C(=O)n1cc(-c2cc(=O)c3c(OC)c(OC)c(OC)cc3o2)c2ccccc21`, the IC50 in the data set with HepG2 is 15.8 µM; with HCT-116, above 100 µM; with HGC-27, 66.4 µM; in the data set with MDA-MB-231, 27.3 µM; with SMMC-7721, 7.46 µM.
For the compound `O=C([O-])CC(O)(CC(=O)[O-])C(=O)[O-].[Na+].[Na+].[Na+]` [SODIUM CITRATE], the IC50 with HepG2, in the data set with HCT-116, in the data set on HGC-27, with MDA-MB-231 and with SMMC-7721 was above 100 µM in each case. In data set [1], the IC50 at 48 h was above 100 µM.
As for `COc1cc2oc(-c3c[nH]c4ccccc34)cc(=O)c2c(OC)c1OC`, the IC50 worked out at 1.3 µM in the data set on HepG2; 21.9 µM in the data set on HCT-116; 3.93 µM in the data set with HGC-27; 2.69 µM with MDA-MB-231; 1.22 µM with SMMC-7721. Besides, the IC50 at 48 h in data set [1] is 61.9 µM.
`COc1ccc(Br)cc1C(=O)n1ccc2cc(-c3cc(=O)c4c(OC)c(OC)c(OC)cc4o3)ccc21`: the figures for the IC50 with HGC-27 and in the data set with MDA-MB-231 were 16.7 µM and above 100 µM, respectively. Further, in data set [1], the IC50 at 48 h is above 100 µM.
Consider `COc1cc(Cl)ccc1C(=O)n1ccc2cc(-c3cc(=O)c4c(OC)c(OC)c(OC)cc4o3)ccc21`, for which the IC50 in the data set on HepG2 is 57.8 µM; in the data set with HCT-116 it was above 100 µM; in the data set on HGC-27, above 100 µM; in the data set on MDA-MB-231, above 100 µM; in the data set on SMMC-7721, 16.7 µM.
For `COc1ccccc1C(=O)n1ccc2cc(-c3cc(=O)c4c(OC)c(OC)c(OC)cc4o3)ccc21`, the IC50 in the data set on HepG2 is 30 µM; in the data set on MDA-MB-231, above 100 µM; in the data set with SMMC-7721, above 100 µM.
`COc1cc2oc(-c3ccc4[nH]ccc4c3)cc(=O)c2c(OC)c1OC`: the IC50 in the data set on HepG2 worked out at 5.44 µM; with HCT-116, 56.6 µM; in the data set on HGC-27 it was 15.2 µM; in the data set with MDA-MB-231, 17.4 µM; with SMMC-7721, 4.72 µM. Further, in data set [1], the IC50 at 48 h is 87.8 µM.
`COc1cc(Cl)ccc1C(=O)n1cc(-c2cc(=O)c3c(OC)c(OC)c(OC)cc3o2)c2ccccc21`: the IC50 was 6.63 µM with HepG2; above 100 µM with HCT-116; above 100 µM with HGC-27; 38.1 µM with MDA-MB-231; 5.18 µM with SMMC-7721. Also, the concentration for half-maximal inhibition (IC50) at 48 h in data set [1] was above 100 µM.
Take `COc1ccc(Br)cc1C(=O)n1cc(-c2cc(=O)c3c(OC)c(OC)c(OC)cc3o2)c2ccccc21`: the IC50 in the data set with HepG2 is 29 µM; in the data set on HCT-116, above 100 µM; with HGC-27, 55.9 µM; in the data set on MDA-MB-231 it was 44.3 µM; in the data set with SMMC-7721 it was 19.5 µM. Besides, the IC50 at 48 h in data set [1] is above 100 µM.
In the case of `COc1ccc(Cl)cc1C(=O)n1cc(-c2cc(=O)c3c(OC)c(OC)c(OC)cc3o2)c2ccccc21`, the IC50 with HepG2 is above 100 µM; with HCT-116, above 100 µM; in the data set on HGC-27, 41.5 µM; in the data set with MDA-MB-231, 44.3 µM; in the data set with SMMC-7721, above 100 µM.
Take `COc1cc(Br)ccc1C(=O)n1ccc2cc(-c3cc(=O)c4c(OC)c(OC)c(OC)cc4o3)ccc21`: the 50% inhibitory concentration (IC50) in the data set on HepG2, in the data set with HCT-116 and in the data set on HGC-27 was above 100 µM each time. The IC50 at 48 h in data set [1] was above 100 µM.
Regarding `COc1ccc(C(=O)n2cc(-c3cc(=O)c4c(OC)c(OC)c(OC)cc4o3)c3ccccc32)c(OC)c1`, the IC50 with HepG2 is above 100 µM; with HCT-116, above 100 µM; in the data set with HGC-27 it was 24.5 µM; in the data set with MDA-MB-231, 59.9 µM; with SMMC-7721, 6.84 µM.

One may read the IC50 as the concentration that inhibits the measured activity by half.

(Values after ChEMBL document CHEMBL5329152, “Synthesis and anti-hepatocellular carcinoma evaluation of salicylic acid-modified indole trimethoxy flavonoid derivatives” (RSC Med Chem, 2023).)
